Laboratory results: ChEMBL document CHEMBL4152234, “Aminobenzothiazole derivatives stabilize the thermolabile p53 cancer mutant Y220C and show anticancer activity in p53-Y220C cell lines” (Eur J Med Chem, 2018)
pIC50, pKd: −log10 of the molar value. Each block holds one compound with its values, some of them ahead of it. Active and inactive are the calls of the source. The calls are words filed in the database; no cut-off is given here.

What was measured:
[1] = Solubility of the compound in water; type: physicochemical; details: buffer
Huh-7 [2] = test: Antiproliferative activity against p53 Y220C mutant knockout human HuH7 cells up to 120 uM after 72 hrs by CellTiter-Glo assay; type: functional, cell-based
[3] = target: T1, Cellular tumor antigen p53 (Homo sapiens, UniProt P04637, Y220C); test: Binding affinity to p53 Y220C mutant (unknown origin)
[4] = tested on: Cellular tumor antigen p53 (Homo sapiens), P04637 [Y220C]; test: Binding affinity to p53 Y220C mutant (unknown origin) assessed as change in melting temperature at 250 uM
[5] = target: T1, Cellular tumor antigen p53; test: Binding affinity to N-terminal His6-tagged p53 DNA binding domain Y220C mutant (94 to 312 residues) (unknown origin) expressed in Escherichia coli C41 by ITC
[6] = tested on: Cellular tumor antigen p53 (Homo sapiens), P04637 [Y220C]; test: Binding affinity to p53 Y220C mutant (unknown origin) assessed as change in melting temperature
Huh-7 [7] = test: Antiproliferative activity against human HuH7 cells harboring p53 Y220C mutant after 72 hrs by CellTiter-Glo assay; type: functional, cell-based; details: Huh-7, 72 h
Procedure, shortened: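 Cells were exposed to compound for 72 h and viability read by CellTiter-Fluor or CellTiter-Glo 2.0. Quadruplicate technical replicates, normalized to blank (viability = 1) and no-cell (viability = 0) controls. Confirmed in at least 2 independent biological replicates. IC50 derived from the dose-response data.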

[8] = tested on: Cellular tumor antigen p53 (Homo sapiens), P04637 [Y220C]; test: Binding affinity to p53 Y220C mutant (unknown origin) assessed as change in melting temperature at 1 mM

SMILES: CCN(CC)c1nc2c(C(=O)O)c(O)c(I)c(-n3cccc3)c2s1
- Activity (Huh-7 [2]): inactive

SMILES: O=C(O)c1cc(I)c(-n2cccc2)c(I)c1O
- solubility [1]: Soluble
- pKd [3]: 4.68
- ΔTm [4]: 1.8 °C
- pKd [5]: 4.68

SMILES: CCN(CC)C1CCN(Cc2cc(C#CCNc3ccccc3)cc(I)c2O)CC1
- ΔTm [6]: 4 °C

SMILES: O=C(O)c1cc(I)cc(I)c1O
- solubility [1]: Soluble
- pKd [3]: 3.09
- ΔTm [8]: 0.6 °C

Results, then the compound that gave them:

- solubility [1]: Insoluble
SMILES: CN(C)CCNC(=O)c1cc(I)c(-n2cccc2)c(I)c1O

- solubility [1]: Insoluble
SMILES: CNC(=O)c1cc(I)c(-n2cccc2)c(I)c1O

- pIC50 (Huh-7 [7]): 3.82
SMILES: CCCSc1cc(C(=O)O)c(O)c(I)c1-n1cccc1

- solubility [1]: Insoluble
SMILES: CCN(CC)c1nc2c(C(=O)OC)c(O)c(I)c(-n3cccc3)c2s1

- solubility [1]: Insoluble
SMILES: COC(=O)c1cc(I)c(-n2cccc2)c(I)c1O
